Test results published in ChEMBL document CHEMBL2321676, “Antimalarial and Structural Studies of Pyridine-containing Inhibitors of 1-Deoxyxylulose-5-phosphate Reductoisomerase” (ACS Med Chem Lett, 2013).

Key:
Plasmodium falciparum [1] = test: Antimalarial activity against Plasmodium falciparum 3D7 after 3 days by SYBR green I assay; type: functional, organism-based; conditions: 3D7, 72 h
Plasmodium falciparum [2] = test: Antimalarial activity against Plasmodium falciparum Dd2 after 3 days by SYBR green I assay; type: functional, organism-based; conditions: Dd2, 72 h
Plasmodium falciparum [3] = test: Ratio of fosmidomycin Ki to compound Ki for Plasmodium falciparum recombinant DXR
[4] = Selectivity index, ratio of EC50 for human WI38 cells to EC50 for Plasmodium falciparum; type: toxicity, cell-based, WI-38; conditions: read-out: Ratio EC50
WI-38 = test: Cytotoxicity against human WI38 cells after 48 hrs by MTS assay; type: cell-based; conditions: WI-38, 48 h
[5] = Inhibition of Plasmodium falciparum recombinant DXR using DXP as substrate preincubated for 5 mins
Method in brief: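 Recombinant P. falciparum DXR. Inhibition is expressed as Ki.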

[6] = Inhibition of Escherichia coli recombinant DXR using DXP as substrate preincubated for 5 mins
[7] = Half life in plasma (unknown origin); type: ADME, cell-free; conditions: unidentified

Compound | EC50 (Plasmodium falciparum [1]) [nM] | EC50 (Plasmodium falciparum [2]) [nM] | Ratio Ki (Plasmodium falciparum [3]) | selectivity ratio [4] | EC50 (WI-38) [nM] | Ki [5] [nM] | Ki [6] [nM] | half-life [7] [h]
CC(=O)N(O)CCC(c1ccccc1)P(=O)(O)O (stereo unspecified) | 3500 | 1700 |  |  |  |  |  | 
CC(=O)N(O)CCC(c1ccncc1)P(=O)(O)O (stereo unspecified) | 630 | 460 | 1.6 | > 1700 | > 300000 | 13 | 82 | 
CCN(CC)CCCC(C)Nc1ccnc2cc(Cl)ccc12 (stereo unspecified) [CHLOROQUINE] | 21 | 120 |  |  |  |  |  | 
O=CN(O)CCC(c1cccnc1)P(=O)(O)O (stereo unspecified) | 340 | 180 |  | > 1700 | > 300000 | 13 | 87 | 
CC(=O)N(O)CCC(c1cccnc1)P(=O)(O)O (stereo unspecified) | 440 | 310 | 11 | > 1700 | > 300000 | 1.9 | 42 | 
O=CN(O)CCCP(=O)(O)O [FOSMIDOMYCIN] | 1170 | 440 |  |  |  |  |  | 1
O=CN(O)CCC(c1ccccc1)P(=O)(O)O (stereo unspecified) |  |  |  |  |  | 480 | 1500 | 
O=CN(O)CCC(c1ccncc1)P(=O)(O)O (stereo unspecified) | 180 | 170 | 2.4 | > 1700 | > 300000 | 8.9 | 35 | 
